Active and inactive are the calls of the source. The calls are words filed in the database; no cut-off is given here.

Series [1] has as its system A-431. Briefly: Induction of apoptosis in human A-431 cells assessed as viable cells at 20 uM incubated for 24 hrs by annexin-V/FITC and propidium iodide based staining based flow cytometry (Rvb= 90.70 %). Type of series: functional. Particulars: read-out: Activity. (In general: A flow cytometer gives signals particle by particle.)
The nature of series [2]: Antiproliferative activity against human WI-26 AV4 cells assessed as reduction in cell viability measured after 72 hrs by MTT assay. The following applies: WI26VA4, 72 h. On the technique in general: Tetrazolium dyes change colour on reduction, which living cells bring about.
In series [3] the test system is A-431. Put plainly: Antiproliferative activity against human A-431 cells assessed as cell survival rate at 300 uM measured after 24 hrs under CoCl2-induced hypoxic condition by MTT assay relative to control. In kind it is functional. The following applies: read-out: Survival. An outline of the steps:
(§1)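 MTT end-point assay. MTT (5 mg/mL in PBS) added for 4 h, formazan dissolved in DMSO, absorbance read at 560 nm. Viability given as % of untreated control (100%); mean ± SEM of three experiments.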

Series [4] concerns A-431. Briefly: Induction of apoptosis in human A-431 cells assessed as dead cells at 10 uM incubated for 24 hrs by annexin-V/FITC and propidium iodide based staining based flow cytometry (Rvb= 0.14 %). In kind it is functional.
Series [5] deals with U-87 MG. Briefly: Antiproliferative activity against human U-87 MG cells assessed as cell survival rate at 300 uM measured after 24 hrs under CoCl2-induced hypoxic condition by MTT assay relative to control. Type of series: functional, U-87MG ATCC. Particulars: read-out: Survival. An outline of the steps:
as §1

The test system of series [6] is A-431. Put plainly: Antiproliferative activity against human A-431 cells assessed as cell survival rate at 100 uM measured after 24 hrs under CoCl2-induced hypoxic condition by MTT assay relative to control. The following applies: read-out: Survival. In kind it is functional. An outline of the steps: as §1
Series [7] concerns A-431. Put plainly: Antiproliferative activity against human A-431 cells assessed as reduction in cell viability measured after 72 hrs by MTT assay. Particulars: A-431, 72 h.
Series [8] deals with A-431. Briefly: Induction of apoptosis in human A-431 cells assessed as dead cells at 5 uM incubated for 24 hrs by annexin-V/FITC and propidium iodide based staining based flow cytometry (Rvb= 0.14 %). Type of series: functional.
Series [9] concerns A-431. Put plainly: Induction of apoptosis in human A-431 cells assessed as viable cells at 5 uM incubated for 24 hrs by annexin-V/FITC and propidium iodide based staining based flow cytometry (Rvb= 90.70 %). Type of series: functional. The following applies: read-out: Activity.
Series [10] deals with A-431. Briefly: Induction of apoptosis in human A-431 cells assessed as early apoptotic cells at 20 uM incubated for 24 hrs by annexin-V/FITC and propidium iodide based staining based flow cytometry (Rvb= 6.10 %). Type of series: functional.
In series [11] the test system is A-431. Put plainly: Induction of apoptosis in human A-431 cells assessed as late apoptotic cells at 10 uM incubated for 24 hrs by annexin-V/FITC and propidium iodide based staining based flow cytometry (Rvb= 3.06 %). In kind it is functional.
Series [12] has as its system A-431. Put plainly: Induction of apoptosis in human A-431 cells assessed as dead cells at 25 uM incubated for 24 hrs by annexin-V/FITC and propidium iodide based staining based flow cytometry (Rvb= 0.14 %). Type of series: functional.
For series [13], the system named is A-431. Put plainly: Induction of apoptosis in human A-431 cells assessed as dead cells at 20 uM incubated for 24 hrs by annexin-V/FITC and propidium iodide based staining based flow cytometry (Rvb= 0.14 %). In kind it is functional.
The test system of series [14] is A-431. Briefly: Antiproliferative activity against human A-431 cells assessed as reduction in cell viability measured after 24 hrs by MTT assay. Particulars: A-431, 24 h.
Series [15] concerns A-431. Put plainly: Induction of apoptosis in human A-431 cells assessed as late apoptotic cells at 25 uM incubated for 24 hrs by annexin-V/FITC and propidium iodide based staining based flow cytometry (Rvb= 3.06 %). In kind it is functional.
A short description of series [16]: Antiproliferative activity against human WI-26 AV4 cells assessed as reduction in cell viability measured after 24 hrs by MTT assay. Particulars: WI-26 AV4, 24 h.
The target of series [17] is Carbonic anhydrase 2 (Homo sapiens, UniProt P00918). Put plainly: Inhibition of human carbonic anhydrase 2 assessed as inhibition constant incubated for 15 mins prior to testing by phenol red based stopped-flow CO2 hydration assay.
Series [18] deals with A-431. Put plainly: Induction of apoptosis in human A-431 cells assessed as viable cells at 25 uM incubated for 24 hrs by annexin-V/FITC and propidium iodide based staining based flow cytometry (Rvb= 90.70 %). In kind it is functional. The following applies: read-out: Activity.
Series [19] has as its system A-431. Briefly: Induction of apoptosis in human A-431 cells assessed as dead cells at 15 uM incubated for 24 hrs by annexin-V/FITC and propidium iodide based staining based flow cytometry (Rvb= 0.14 %). Type of series: functional.
Series [20] relates to A-431. Briefly: Induction of apoptosis in human A-431 cells assessed as activation of caspase 3/7 measured after 24 hrs by CellEvent caspase 3/7 green detection reagent based assay. In kind it is functional, cell-based. An outline of the steps: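 Subconfluent cells in 6-well plates exposed to compound (5–25) for 24 h at 37 °C, 5% CO₂. Cells washed in PBS and resuspended at 1 × 10^6/mL. CellEvent caspase-3/7 green reagent added at 4 final, incubated 30 min at 37 °C, then analysed by flow cytometry within 20 min.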

The test system of series [21] is A-431. Put plainly: Induction of apoptosis in human A-431 cells assessed as early apoptotic cells at 25 uM incubated for 24 hrs by annexin-V/FITC and propidium iodide based staining based flow cytometry (Rvb= 6.10 %). In kind it is functional.
Series [22] concerns A-431. Briefly: Induction of apoptosis in human A-431 cells assessed as viable cells at 10 uM incubated for 24 hrs by annexin-V/FITC and propidium iodide based staining based flow cytometry (Rvb= 90.70 %). Particulars: read-out: Activity. Type of series: functional.
Series [23] relates to A-431. Briefly: Induction of apoptosis in human A-431 cells assessed as early apoptotic cells at 5 uM incubated for 24 hrs by annexin-V/FITC and propidium iodide based staining based flow cytometry (Rvb= 6.10 %). Type of series: functional.
Series [24] has as its system A-431. Briefly: Induction of apoptosis in human A-431 cells assessed as late apoptotic cells at 20 uM incubated for 24 hrs by annexin-V/FITC and propidium iodide based staining based flow cytometry (Rvb= 3.06 %). Type of series: functional.
The subject of series [25] is U-87 MG. Put plainly: Antiproliferative activity against human U-87 MG cells assessed as cell growth inhibition at 30 to 100 uM measured after 24 hrs under CoCl2-induced hypoxic condition by MTT assay. Type of series: functional, cell-based. Particulars: U-87MG ATCC, dose 30-100 µM.
The test system of series [26] is A-431. Put plainly: Induction of apoptosis in human A-431 cells assessed as early apoptotic cells at 15 uM incubated for 24 hrs by annexin-V/FITC and propidium iodide based staining based flow cytometry (Rvb= 6.10 %). Type of series: functional.
Series [27] deals with Carbonic anhydrase 9 (Homo sapiens, UniProt Q16790). Briefly: Inhibition of human carbonic anhydrase 9 assessed as inhibition constant incubated for 15 mins prior to testing by phenol red based stopped-flow CO2 hydration assay.
The test system of series [28] is A-431. Briefly: Induction of apoptosis in human A-431 cells assessed as early apoptotic cells at 10 uM incubated for 24 hrs by annexin-V/FITC and propidium iodide based staining based flow cytometry (Rvb= 6.10 %). Type of series: functional.
The test system of series [29] is A-431. Put plainly: Induction of apoptosis in human A-431 cells assessed as late apoptotic cells at 15 uM incubated for 24 hrs by annexin-V/FITC and propidium iodide based staining based flow cytometry (Rvb= 3.06 %). Type of series: functional.
In series [30] the test system is hTERT-BJ. Briefly: Cytotoxicity against human TERT-Bj-5ta cells assessed as reduction in cell viability at measured after 24 hrs under CoCl2- induced hypoxic condition by MTT assay. In kind it is cell-based.
Series [31] relates to A-431. Briefly: Antiproliferative activity against human A-431 cells assessed as reduction in cell viability measured after 48 hrs by MTT assay. Particulars: A-431, 48 h.
Series [32] is described as follows: Antiproliferative activity against human WI-26 AV4 cells assessed as reduction in cell viability measured after 48 hrs by MTT assay. Particulars: WI-26 AV4, 48 h.
Series [33] concerns A-431. Put plainly: Induction of apoptosis in human A-431 cells assessed as viable cells at 15 uM incubated for 24 hrs by annexin-V/FITC and propidium iodide based staining based flow cytometry (Rvb= 90.70 %). In kind it is functional. The following applies: read-out: Activity.
For series [34], the system named is A-431. Briefly: Induction of apoptosis in human A-431 cells assessed as late apoptotic cells at 5 uM incubated for 24 hrs by annexin-V/FITC and propidium iodide based staining based flow cytometry (Rvb= 3.06 %). Type of series: functional.
Series [35] concerns RT-4. Briefly: Antiproliferative activity against human RT-4 cells assessed as cell survival rate at 100 uM measured after 24 hrs under CoCl2-induced hypoxic condition by MTT assay relative to control. In kind it is functional. The following applies: read-out: Survival. The method in brief: as §1
Series [36] relates to RT-4. Briefly: Antiproliferative activity against human RT-4 cells assessed as cell survival rate at 300 uM measured after 24 hrs under CoCl2-induced hypoxic condition by MTT assay relative to control. In kind it is functional. Particulars: read-out: Survival. An outline of the steps:
as §1

In series [37] the test system is hTERT-BJ. Briefly: Cytotoxicity against human TERT-Bj-5ta cells assessed as reduction in cell viability at 300 uM measured after 24 hrs under CoCl2- induced hypoxic condition by MTT assay relative to control. Type of series: cell-based.

One may read the IC50 as the midpoint of a concentration-inhibition curve. The term Ki denotes the dissociation constant of the complex between target and ligand, obtained from inhibition or displacement. For the molecule `NS(=O)(=O)c1cc2c(ccc3ccccc32)oc1=O`, the viability at 20 µM in [1] came out at 81.2%. Further, the IC50 in [2] is more than 350 µM; in series [7], 70.1 µM; in series [14], 9.73 µM; in series [16], 41.7 µM; in series [31], 25.9 µM; in [32], 84.5 µM. The viability at 300 µM worked out at 23.4% in series [3] and 67.9% in series [5]. The Activity in series [4] is 0.34%; in series [8], 0.48%; in [10], 15.93%; in series [11], 1.99%; in series [12] it was 0.41%; in series [13], 0.25%. In addition, the Activity is 2.31% in series [15]; 0.24% in series [19]; “Dose-Dependent Effect” in series [20]; 18.56% in series [21]; 3.89% in series [23]; 2.65% in series [24]. Besides, the Activity was 12.52% in series [26]; 9.25% in series [28]; 1.7% in series [29]; “Non-Toxic” in series [30]; 2.79% in series [34]. Moreover, the viability at 100 µM in [6] was 73%. Moreover, the viability at 5 µM in series [9] was 92.8%. For the same molecule, the Ki is more than 100 µM in series [17] and 6.37 µM in series [27]. In series [18], the viability at 25 µM stood at 78.7%. In addition, the viability at 10 µM in series [22] came out at 88.4%. The “growth inhibition (GI)” value in [25] is “inactive”. The viability at 15 µM in series [33] came out at 85.5%.
With `NS(=O)(=O)c1cc2ccccc2oc1=O`, the “growth inhibition (GI)” value in series [25] was “inactive”. The inhibitory constant (Ki) in series [27] is 0.0651 µM.
Regarding `Cc1cc(C)c2cc(S(N)(=O)=O)c(=O)oc2c1`, the “growth inhibition (GI)” value in series [25] was “inactive”. The Ki in series [27] worked out at 0.825 µM.
Take `NS(=O)(=O)c1cc2cc(Cl)cc(Cl)c2oc1=O`: the IC50 in series [2] came out at 14.3 µM; in [7], 35.2 µM; in series [14], 26.9 µM; in [16] it was 74 µM; in [31] it was 20.3 µM; in series [32], 9.54 µM. In addition, the viability at 300 µM stood at 2.84% in series [3], 54.1% in series [5] and 15.1% in series [36]. Moreover, the viability at 100 µM in series [6] was 38.8%; in series [35] it was 43.5%. Further, in series [25], the “growth inhibition (GI)” value is “inactive”. In addition, in [27], the Ki was 0.518 µM. Also, the Activity entry in series [30] is listed as “Non-Toxic”.
For the molecule `COc1ccc2cc(S(N)(=O)=O)c(=O)oc2c1`, in series [25], the “growth inhibition (GI)” value is “inactive”. For the same molecule, the Ki in [27] was found to be 0.0405 µM.
On to `NS(=O)(=O)c1cc2cc(F)ccc2oc1=O`, for which the “growth inhibition (GI)” value in [25] is “inactive”. The Ki in series [27] turned out to be 0.0326 µM.
On to `NS(=O)(=O)c1cc2cc(O)ccc2oc1=O`, for which the “growth inhibition (GI)” value in [25] was “inactive”. Moreover, the Ki in [27] turned out to be 0.0664 µM. Besides, in [37], the Activity is recorded as 65.75%.
For `CCOc1cccc2cc(S(N)(=O)=O)c(=O)oc12` the same measures were “inactive”, 0.0515 µM and 55.97%.

The values are drawn from ChEMBL document CHEMBL4825703, “Investigation of 3-sulfamoyl coumarins against cancer-related IX and XII isoforms of human carbonic anhydrase as well as cancer cells leads to the discovery of 2-oxo-2H-benzo[h]chromene-3-sulfonamide - A new caspase-activating proapoptotic agent” (Eur J Med Chem, 2021).
